Source: ChEMBL document CHEMBL5252646, “Novel thienocycloalkylpyridazinones as useful scaffolds for acetylcholinesterase inhibition and serotonin 5-HT6 receptor interaction” (Bioorg Med Chem, 2023)
Calls of active or inactive are those of the source. The rule behind the calls is not given here.

Legend:
[1] = target: T1, 5-hydroxytryptamine receptor 4 (Homo sapiens, UniProt Q13639); assay: Antagonist activity at 5-HT4 receptor in human HeLa cells assessed as inhibition of intracellular calcium mobilization at 10 uM incubated for 2 hrs by FLIPR assay; type: cell-based
Outline: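 HeLa cells stably expressing human 5-HT4, 20,000 per well, seeded the day before. Medium replaced with DMEM plus Calcium 6 dye, 2 h at 37 °C, then compounds and standard added. Intracellular calcium read by fluorescence (ex 480, em 540 nm) every second after a baseline. Duplicates.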

[2] = target: T2, 5-hydroxytryptamine receptor 7 (Homo sapiens, UniProt P34969); assay: Displacement of [3H]SB269970 from human 5-HT7 receptor expressed in HEK cell membrane incubated for 60 mins by microplate beta scintillation counting analysis; type: cell membranes
[3] = target: T3, 5-hydroxytryptamine receptor 1A (Homo sapiens, UniProt P08908); assay: Displacement of [3H]-8-OH-DPAT from human 5-HT1A receptor expressed in HEK cell membrane incubated for 120 mins by microplate beta scintillation counting analysis; type: cell membranes
T3 sequence (P08908 whole entry): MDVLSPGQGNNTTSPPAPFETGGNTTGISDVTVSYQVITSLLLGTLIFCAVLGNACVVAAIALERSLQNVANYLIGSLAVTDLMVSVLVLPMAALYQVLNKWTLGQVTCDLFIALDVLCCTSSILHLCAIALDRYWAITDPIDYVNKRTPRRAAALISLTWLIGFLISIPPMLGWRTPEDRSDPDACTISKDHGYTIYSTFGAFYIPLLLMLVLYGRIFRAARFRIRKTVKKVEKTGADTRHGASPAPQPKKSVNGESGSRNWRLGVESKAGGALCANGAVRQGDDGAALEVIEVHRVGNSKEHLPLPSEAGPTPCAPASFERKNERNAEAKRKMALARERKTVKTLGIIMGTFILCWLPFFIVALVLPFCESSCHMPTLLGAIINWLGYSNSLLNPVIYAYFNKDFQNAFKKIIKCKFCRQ
Outline: (§1)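 Membranes from HEK cells expressing human 5-HT1A, 10 µg per well, with 1 nM [3H]-8-OH-DPAT, 120 min at 37 °C. Buffer 50 mM Tris-HCl, 5 mM MgSO4, pH 7.4. Nonspecific binding with 10 µM 5-HT. Filtered on PEI-treated GF/C and washed, then scintillation counted. Duplicates.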

[4] = target: T4, 5-hydroxytryptamine receptor 6 (Homo sapiens, UniProt P50406); assay: Displacement of [3H]-LSD from human 5-HT6 receptor expressed in HEK cell membrane incubated for 60 mins by microplate beta scintillation counting analysis; type: cell membranes
Outline: (§2)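 Membranes from HEK cells expressing human 5-HT6, 5 µg per well, with 2 nM [3H]-LSD, 60 min at 37 °C. Buffer 50 mM Tris-HCl, 10 mM MgCl2, 0.5 mM EDTA, pH 7.4. Nonspecific binding with 100 µM 5-HT. Filtered on GF/C, scintillation counted.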

Acetylcholinesterase [5] = target: T5, Acetylcholinesterase (Homo sapiens, UniProt P22303); assay: Inhibition of human AChE using acetylthiocholine iodide as substrate preincubated with enzyme for 20 mins followed by substrate addition and measured for 5 mins by Ellman's spectrophotometric method
[6] = target: T2, 5-hydroxytryptamine receptor 7; assay: Displacement of [3H]SB269970 from human 5-HT7 receptor expressed in HEK cell membrane at 10 uM incubated for 60 mins by microplate beta scintillation counting analysis; type: cell membranes
Outline: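 Membranes from HEK cells expressing human 5-HT7, 2 µg per well, with 2 nM [3H]-SB269970, 60 min at 37 °C. Buffer Tris-HCl 50 mM, 4 mM CaCl2, 1 mM ascorbic acid, 0.1 mM pargyline, pH 7.4. Nonspecific binding with 25 µM clozapine. Filtered, scintillation counted. Duplicates. Displacement as % at 10 µM.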

[7] = target: T4, 5-hydroxytryptamine receptor 6; assay: Displacement of [3H]-LSD from human 5-HT6 receptor expressed in HEK cell membrane at 10 uM incubated for 60 mins by microplate beta scintillation counting analysis; type: cell membranes; outline: as §2
Cholinesterase [8] = target: T6, Cholinesterase (Homo sapiens, UniProt P06276); assay: Inhibition of human BChE using butyrylthiocholine iodide as substrate at 10 uM preincubated with enzyme for 20 mins followed by substrate addition and measured for 5 mins by Ellman's spectrophotometric method; conditions: time 25.0 min
Acetylcholinesterase [9] = target: T5, Acetylcholinesterase; assay: Competitive inhibition of human AChE using acetylthiocholine iodide as substrate preincubated with enzyme for 20 mins followed by varing concentrations of substrate addition and measured for 5 mins by Lineweaver-Burk plot analysis
Outline: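 Human AChE, Ellman spectrophotometric method in 96-well format, run in triplicate. Kinetics: six acetylthiocholine concentrations (0.033 to 0.2 mM) crossed with four inhibitor concentrations (0–300 nM). Analysed by the Michaelis-Menten approach; kinetic parameters from nonlinear regression.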

Cholinesterase [10] = target: T6, Cholinesterase; assay: Inhibition of human BChE using butyrylthiocholine iodide as substrate preincubated with enzyme for 20 mins followed by substrate addition and measured for 5 mins by Ellman's spectrophotometric method
[11] = target: T7, 5-hydroxytryptamine receptor 1A (Homo sapiens) (UniProt P08908); assay: Displacement of [3H]-8-OH-DPAT from human 5-HT1A receptor expressed in HEK cell membrane at 10 uM incubated for 120 mins by microplate beta scintillation counting analysis; type: cell membranes; outline: as §1
T7 sequence (whole entry): T3 sequence (P08908 whole entry)

[12] = target: T1, 5-hydroxytryptamine receptor 4; assay: Antagonist activity at 5-HT4 receptor in human HeLa cells assessed as inhibition of intracellular calcium mobilization incubated for 2 hrs by FLIPR assay; type: cell-based
Outline: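 HeLa cells stably expressing human 5-HT4, seeded the day before at 20,000 cells/well. Medium replaced with DMEM plus Calcium 6 dye, then 2 h at 37 °C. Compounds and standard added afterwards. Fluorescence from intracellular calcium mobilization (ex 480 nm, em 540 nm) recorded every second after a baseline was set. Run in duplicate.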

T6 sequence (P06276 whole entry): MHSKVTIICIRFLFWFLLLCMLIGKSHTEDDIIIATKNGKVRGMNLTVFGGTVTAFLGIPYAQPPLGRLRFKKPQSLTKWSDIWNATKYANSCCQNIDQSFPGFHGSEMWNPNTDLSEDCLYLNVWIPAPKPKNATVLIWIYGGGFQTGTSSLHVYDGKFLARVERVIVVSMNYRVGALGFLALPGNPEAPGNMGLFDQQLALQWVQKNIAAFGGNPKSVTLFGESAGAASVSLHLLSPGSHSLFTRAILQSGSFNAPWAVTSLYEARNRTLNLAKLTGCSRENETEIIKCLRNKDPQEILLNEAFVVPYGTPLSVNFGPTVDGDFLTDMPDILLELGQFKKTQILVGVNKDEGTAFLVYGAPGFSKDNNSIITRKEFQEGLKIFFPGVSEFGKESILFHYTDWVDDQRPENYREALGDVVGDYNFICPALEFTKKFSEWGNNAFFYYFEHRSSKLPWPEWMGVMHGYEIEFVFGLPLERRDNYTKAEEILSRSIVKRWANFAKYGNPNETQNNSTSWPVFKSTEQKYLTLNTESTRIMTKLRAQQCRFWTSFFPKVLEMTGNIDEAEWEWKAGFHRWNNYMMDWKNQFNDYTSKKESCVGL
T2 sequence (P34969 whole entry): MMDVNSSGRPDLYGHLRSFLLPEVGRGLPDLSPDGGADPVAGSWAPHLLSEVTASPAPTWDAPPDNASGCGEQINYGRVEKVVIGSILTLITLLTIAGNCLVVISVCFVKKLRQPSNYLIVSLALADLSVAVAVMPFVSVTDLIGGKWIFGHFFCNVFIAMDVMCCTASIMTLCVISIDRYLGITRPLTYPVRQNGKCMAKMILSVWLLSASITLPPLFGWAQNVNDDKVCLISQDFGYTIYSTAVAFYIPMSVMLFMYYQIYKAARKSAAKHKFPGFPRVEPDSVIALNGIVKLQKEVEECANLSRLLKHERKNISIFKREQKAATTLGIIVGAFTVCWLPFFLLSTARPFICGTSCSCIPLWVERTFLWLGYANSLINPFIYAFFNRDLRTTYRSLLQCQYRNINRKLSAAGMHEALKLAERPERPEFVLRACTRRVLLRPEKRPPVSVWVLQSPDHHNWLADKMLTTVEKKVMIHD
T4 sequence (P50406 whole entry): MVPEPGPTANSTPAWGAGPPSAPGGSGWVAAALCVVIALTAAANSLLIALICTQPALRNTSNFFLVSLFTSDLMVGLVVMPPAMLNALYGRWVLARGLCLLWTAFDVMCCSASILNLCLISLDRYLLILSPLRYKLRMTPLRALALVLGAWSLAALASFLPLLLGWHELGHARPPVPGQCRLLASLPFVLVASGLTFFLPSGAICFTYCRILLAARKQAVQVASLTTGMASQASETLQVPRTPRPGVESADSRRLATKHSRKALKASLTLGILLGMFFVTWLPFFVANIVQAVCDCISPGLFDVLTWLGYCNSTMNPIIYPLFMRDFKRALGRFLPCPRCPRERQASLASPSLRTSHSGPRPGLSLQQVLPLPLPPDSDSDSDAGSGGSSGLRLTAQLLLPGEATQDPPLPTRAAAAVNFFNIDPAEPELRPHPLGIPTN
T5 sequence (P22303 whole entry): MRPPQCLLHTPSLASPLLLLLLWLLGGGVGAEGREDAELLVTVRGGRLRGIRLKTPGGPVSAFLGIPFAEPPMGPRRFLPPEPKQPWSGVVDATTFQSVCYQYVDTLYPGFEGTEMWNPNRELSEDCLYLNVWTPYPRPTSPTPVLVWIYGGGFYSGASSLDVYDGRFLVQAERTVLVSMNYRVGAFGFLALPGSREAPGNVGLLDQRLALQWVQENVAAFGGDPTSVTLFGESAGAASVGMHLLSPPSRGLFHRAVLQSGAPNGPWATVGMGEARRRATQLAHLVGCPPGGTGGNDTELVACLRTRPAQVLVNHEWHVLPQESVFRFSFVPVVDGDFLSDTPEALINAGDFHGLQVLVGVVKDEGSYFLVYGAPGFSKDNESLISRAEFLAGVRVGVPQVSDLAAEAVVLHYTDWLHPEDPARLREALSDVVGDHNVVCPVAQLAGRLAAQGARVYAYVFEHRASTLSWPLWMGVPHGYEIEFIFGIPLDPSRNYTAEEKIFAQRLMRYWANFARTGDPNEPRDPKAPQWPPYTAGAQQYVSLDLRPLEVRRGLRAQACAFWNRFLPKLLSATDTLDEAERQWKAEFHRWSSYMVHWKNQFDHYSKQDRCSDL
T1 sequence (Q13639 whole entry): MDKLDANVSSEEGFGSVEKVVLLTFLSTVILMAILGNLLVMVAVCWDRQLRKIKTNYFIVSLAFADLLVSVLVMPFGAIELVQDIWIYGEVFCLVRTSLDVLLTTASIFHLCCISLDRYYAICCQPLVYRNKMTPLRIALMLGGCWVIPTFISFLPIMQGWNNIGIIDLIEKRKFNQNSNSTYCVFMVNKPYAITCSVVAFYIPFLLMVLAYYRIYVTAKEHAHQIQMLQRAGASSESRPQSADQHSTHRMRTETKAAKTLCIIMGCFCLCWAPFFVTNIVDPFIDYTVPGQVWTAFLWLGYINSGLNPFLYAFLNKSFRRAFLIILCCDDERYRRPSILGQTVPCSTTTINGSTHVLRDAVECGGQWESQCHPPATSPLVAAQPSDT

| Compound | inhibition [1] | Ki [2] | Ki [3] | Ki [4] | IC50 (Acetylcholinesterase [5]) | inhibition [6] | inhibition [7] | inhibition (Cholinesterase [8]) | Ki (Acetylcholinesterase [9]) | IC50 (Cholinesterase [10]) | inhibition [11] | Ki [12] | inhibition ([6]; filed as antagonist) |
| --- | --- | --- | --- | --- | --- | --- | --- | --- | --- | --- | --- | --- | --- |
| O=C1CC2Cc3ccsc3C2=NN1CCCCCCCN1CCN(Cc2cccc3c2ccn3S(=O)(=O)c2ccccc2)CC1 (centres undefined) | inactive | 3760 nM | 6620 nM | 80 nM | 7180 nM |  |  |  |  |  |  |  |  |
| O=C1CC2CCc3ccsc3C2=NN1CCCCN1CCN(Cc2cccc3c2ccn3S(=O)(=O)c2ccccc2)CC1 (centres undefined) | inactive | 2010 nM | 2840 nM | 236 nM | 7610 nM |  |  |  |  |  |  |  |  |
| O=C1CC2CCc3ccsc3C2=NN1CCCCN1CCCC1 (centres undefined) |  |  | 3530 nM |  | 1160 nM | 16% | 33% | 14% |  |  |  |  |  |
| O=C1CC2CCc3ccsc3C2=NN1CCN1CCN(Cc2ccccc2)CC1 (centres undefined) |  |  | 1080 nM | 1670 nM | 170 nM | 26% |  |  | 123 nM | 5110 nM |  |  |  |
| CN(C)CCCCN1N=C2c3sccc3CCC2CC1=O (centres undefined) |  |  |  |  | 6360 nM | 24% | 36% | inactive |  |  | 37% |  |  |
| O=C1CC2CCc3ccsc3C2=NN1CCCCN1CCN(Cc2ccccc2)CC1 (centres undefined) |  | 995 nM | 496 nM | 3300 nM | 756 nM |  |  | 45% |  |  |  |  |  |
| O=C1CC2CCc3ccsc3C2=NN1CCCCCN1CCN(Cc2cccc3c2ccn3S(=O)(=O)c2ccccc2)CC1 (centres undefined) | inactive | 1690 nM |  | 63 nM | 4440 nM |  |  |  |  |  | 35% |  |  |
| O=C1CC2Cc3ccsc3C2=NN1CCCCN1CCN(Cc2ccccc2)CC1 (centres undefined) |  | 1000 nM | 614 nM | 3970 nM | 538 nM |  |  | 11% |  |  |  |  |  |
| O=C1CC2CCc3sccc3C2=NN1CCCCN1CCN(Cc2ccccc2)CC1 (centres undefined) |  |  |  |  | 860 nM |  |  |  |  | 3300 nM |  |  |  |
| CCN(CC)CCCCN1N=C2c3sccc3CCC2CC1=O (centres undefined) |  |  | 8630 nM |  | 2930 nM | 10% | 27% | inactive |  |  |  |  |  |
| O=C1CC2CCCc3ccsc3C2=NN1CCCCN1CCN(Cc2ccccc2)CC1 (centres undefined) |  | 976 nM | 414 nM | 1430 nM | 1230 nM |  |  |  |  | 4130 nM |  |  |  |
| O=C1CC2Cc3ccsc3C2=NN1CCCCN1CCN(Cc2cccc3c2ccn3S(=O)(=O)c2ccccc2)CC1 (centres undefined) | 26% | 2020 nM | 4610 nM | 193 nM | 3550 nM |  |  |  |  |  |  |  |  |
| O=C1CC2CCc3ccsc3C2=NN1CCCCN1CCCCC1 (centres undefined) |  |  | 4300 nM |  | 2090 nM | 18% | 30% | 9% |  |  |  |  |  |
| O=C1CC2CCc3ccsc3C2=NN1Cc1ccc(CN2CCN(Cc3ccccc3)CC2)cc1 (centres undefined) |  | 2110 nM | 786 nM | 1260 nM | 3650 nM |  |  |  |  | 9700 nM |  |  |  |
| O=C1CC2Cc3ccsc3C2=NN1CCCCCN1CCN(Cc2cccc3c2ccn3S(=O)(=O)c2ccccc2)CC1 (centres undefined) | inactive | 1800 nM | 3580 nM | 8.4 nM | 6890 nM |  |  |  |  |  |  |  |  |
| Cn1cc(C(=O)OCC2CCN(CCNS(C)(=O)=O)CC2)c2ccccc21 |  |  |  |  |  |  |  |  |  |  |  | 1.4 nM |  |
| O=C1CC2Cc3ccsc3C2=NN1CCCCCCN1CCN(Cc2cccc3c2ccn3S(=O)(=O)c2ccccc2)CC1 (centres undefined) | inactive |  | 5160 nM | 68 nM | 9180 nM | 39% |  |  |  |  |  |  |  |
| O=C1CC2CCc3ccsc3C2=NN1CN1CCN(Cc2ccccc2)CC1 (centres undefined) |  |  |  |  | 13600 nM | 23% | 28% |  |  | 5580 nM | 24% |  |  |
| O=C1CC2CCc3ccsc3C2=NN1CCCCCCN1CCN(Cc2cccc3c2ccn3S(=O)(=O)c2ccccc2)CC1 (centres undefined) | 12% |  |  | 102 nM | 9800 nM | 33% |  |  |  |  | 23% |  |  |
| O=C1CC2CCc3ccsc3C2=NN1CCCCCCCN1CCN(Cc2cccc3c2ccn3S(=O)(=O)c2ccccc2)CC1 (centres undefined) | 16% |  |  | 87 nM | 4560 nM |  |  |  |  |  | 33% |  | 43% |
